Results on 6 compounds are retold here after article PMC3488162 (The Journal of investigative dermatology, 2012).

Entries after “also recorded” stand apart in the source; their conditions may differ.

One data set relates to GAPDH. Conditions: ref Mookherjee et al., 2009; cited from earlier work.
The test system of a further data set is Sap. Conditions: ref Korting et al., 1999; cited from earlier work.
The test system of data set [1] is IL-8 secretion of epithelial cells. The data set is described as follows: IL-8 secretion by epithelial cells. Conditions: 5 μg/ml, 12 h, n = 6. The data set is classed as cell-based, human. Put shortly:
(§1)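 Epithelial cells infected or not with C. albicans SC5314, with or without 5 μg/ml test compound, for 12 h. Cytokine in culture supernatants measured by DuoSet sandwich ELISA. Data are means±SD of duplicate assays from three experiments; 2-tailed paired t test, n = 6.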

Data set [2] relates to C. albicans. The data set is described as follows: Radial diffusion test, C. albicans. Format: cell-based, Candida albicans. The note with it: different media.
Data set [3] deals with C. albicans. The data set is described as follows: Flow cytometric antimicrobial killing assay. Format: cell-based, Candida albicans. The note with it: for depolarized fungal cells in a population: 1:6 diluted Schaedler broth, DiBAC4(3), flow cytometry, means of one representative experiment in triplicate; for antifungal activity compared between hGAPDH (2-32), LL-37 and hBD-3: 10 μg/ml each. Put shortly: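 Candida albicans (strains 143, 277, 526 and SC5314; 1.5×10^6 cells) incubated at 37°C in 1:6-diluted Schaedler broth with test peptide or reference antimicrobial peptides at 10 μg/ml, dissolved in 0.01% acetic acid. Solvent-only controls. After 90 min, DiBAC4(3) membrane-potential dye added for 10 min; cells pelleted and resuspended in PBS. Percentage of depolarized cells counted by flow cytometry, 10,000 events per sample.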
A general note: Flow cytometry measures light scatter and fluorescence of single cells or particles in a stream.

Another data set concerns E. coli. The data set can be described thus: Flow cytometric antimicrobial killing assay. The note with it: 90 min, 37°C. The data set is classed as cell-based, E. coli ATCC 25922. Put shortly: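 E. coli ATCC 25922 (1.5×10^6 cells) in 1:6 diluted Schaedler broth at 37°C. Peptides dissolved in 0.01% acetic acid and added at 10 μg/ml; solvent served as viability control. After 90 min, DiBAC4(3) added for 10 min, cells spun and resuspended in PBS. Percentage of depolarised cells counted by flow cytometry over 10 000 events. One representative experiment run in triplicate.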

For the next data set, the system named is C. albicans cells. The data set is classed as cell-based, Candida albicans. The note with it: external (5 μg/ml) and endogenous peptide; oral RHE, 12 h; immunofluorescence. Put shortly: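 Oral RHE infected with 2×10^6 C. albicans SC5314 in TSB/10 mM sodium phosphate, pH 7.2, with or without 5 μg/ml peptide, for 12 h. Tissue cryofixed; 5-μm sections fixed in PLP, blocked with donkey serum. Stained with affinity-purified rabbit anti-peptide antibody (1:50) and human anti-C. albicans serum (1:60), then Dylight 549/Cy5 secondaries and YOPRO nuclear stain. Confocal imaging at ×400 and ×250.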

For data set [4], the system named is C. albicans. The data set can be described thus: Annexin V-FITC / propidium iodide staining, apoptotic and necrotic marker. Format: cell-based, Candida albicans.
Data set [5] has as its system RHE (TR146) infected with C. albicans SC5314. The data set is described as follows: Histology of reconstituted human oral epithelium. The data set is classed as cell-based. The note with it: 125 μg/ml, 18 h after infection with C. albicans SC5314. In a few lines:
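Multilayer oral RHE infected with 2×10^6 C. albicans SC5314 in 3 g/l TSB/10 mM sodium phosphate, pH 7.2. Test compound at 5–125 μg/ml or none, for 12 and 18 h at 37 °C in 5% CO2 with 100% humidity. Light microscopy scored on 50 sections from five sites per epithelium.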

The subject of the next data set is E. coli BL21. The data set can be described thus: Broth microdilution, E. coli BL21. The note with it: data not shown. Format: cell-based.
A further data set addresses Sap2p (Candida albicans, UniProt P0CS83). The data set is described as follows: Sap inhibition assay, Sap2. The data set is classed as biochemical, C. albicans. Conditions: as stated in abstract.
The subject of a further data set is TR146 epithelial cells. The data set is described as follows: LDH release by uninfected epithelial cells. Format: cell-based, human. In a few lines:
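TR146 buccal cells grown in DMEM with 10% FCS at 37°C, 5% CO2. Tests run in antibiotic-free medium with 5, 10, 50, 100 or 125 μg/ml test compound for 12 and 24 h. Damage read as LDH release. Standard LDH samples spiked with 5 and 125 μg/ml test compound checked for assay interference.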
For orientation: Release of lactate dehydrogenase indicates damage to the cell membrane.

For data set [6], the system named is GM-CSF secretion of epithelial cells. The data set is described as follows: GM-CSF secretion by epithelial cells. Conditions: uninfected epithelial cells; 5 μg/ml; 12 h; n = 6. Format: cell-based, human. In a few lines: as §1
Data set [7] relates to TLR4 mRNA expression of epithelial cells. The data set is described as follows: Epithelial TLR4 mRNA expression. Format: cell-based, human. The note with it: 5 μg/ml, 12 h, n = 6. Put shortly:
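Epithelial cells infected or not with C. albicans SC5314, with or without 5 μg/ml test compound, for 12 h. Total RNA extracted; cDNA made from 1 μg RNA with SuperScript III. qPCR run in duplicate using mean Ct, normalised to a housekeeping gene. Data are means±SD of duplicate assays from three experiments; 2-tailed paired t test, n = 6.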

A further data set has as its system P. aeruginosa PAO. The data set is described as follows: Broth microdilution, P. aeruginosa PAO. The data set is classed as cell-based. Conditions: data not shown. Background: Broth dilution looks for growth in wells or tubes with falling amounts of substance.
The next data set has as its system C. albicans SC5314. The data set can be described thus: Electron microscopy of C. albicans. The data set is classed as cell-based, Candida albicans. Conditions: 125 μg/ml, 24 h, 37 °C. Put shortly: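 About 10^6 SC5314 cells/ml held with 125 μg/ml test compound for 24 h at 37 °C, beside an untreated control. Pellets fixed in 2.5% glutaraldehyde/2% formaldehyde (0.05 M phosphate, pH 7.3), post-fixed in 1% OsO4 and embedded in glycid ether. Sections of 20–30 nm stained with uranyl acetate and viewed by transmission EM.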

The next data set concerns the target Sap1p (Candida albicans, UniProt P0CY27). The note with it: as stated in abstract.
Data set [8] has as its system C. albicans. The data set can be described thus: Broth microdilution, C. albicans. The note with it: data not shown. The data set is classed as cell-based, Candida albicans.
For data set [9], the system named is P. aeruginosa clinical isolate. The data set can be described thus: Broth microdilution, P. aeruginosa clinical isolate. The data set is classed as cell-based. Conditions: data not shown.
The next data set has as its system Sap2. Conditions: ref Wu et al., 1999, cited from earlier work.
In data set [10] the test system is C. albicans. Conditions: ref Wu et al., 1999, cited from earlier work.
[11] abbreviates: epithelial cells infected with C. albicans SC5314.

Chain of Sap2p (P0CS83 57-398): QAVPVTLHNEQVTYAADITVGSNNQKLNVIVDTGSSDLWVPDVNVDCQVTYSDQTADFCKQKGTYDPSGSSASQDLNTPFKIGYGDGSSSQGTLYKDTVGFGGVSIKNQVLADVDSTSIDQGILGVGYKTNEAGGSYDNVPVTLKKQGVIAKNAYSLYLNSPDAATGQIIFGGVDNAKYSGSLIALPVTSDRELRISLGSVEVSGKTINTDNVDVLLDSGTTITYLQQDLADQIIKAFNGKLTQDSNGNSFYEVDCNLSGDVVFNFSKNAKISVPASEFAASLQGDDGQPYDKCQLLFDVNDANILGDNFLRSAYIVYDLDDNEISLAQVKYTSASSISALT
Chain of Sap1p (P0CY27 51-391): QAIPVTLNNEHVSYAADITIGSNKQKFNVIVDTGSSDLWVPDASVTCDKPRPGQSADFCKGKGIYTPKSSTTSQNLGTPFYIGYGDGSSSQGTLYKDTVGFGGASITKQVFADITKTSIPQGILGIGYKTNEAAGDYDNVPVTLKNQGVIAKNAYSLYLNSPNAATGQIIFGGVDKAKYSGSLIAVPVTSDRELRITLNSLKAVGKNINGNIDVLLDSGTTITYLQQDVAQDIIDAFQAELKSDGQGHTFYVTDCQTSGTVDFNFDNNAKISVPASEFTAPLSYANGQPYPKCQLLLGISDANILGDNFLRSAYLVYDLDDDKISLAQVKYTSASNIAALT

With “LL-37: antimicrobial peptide LL-37 (Innovagen, Lund, Sweden); human cathelicidin (LLGDFFRKSKEKIGKEFKRIVQRIKDFLRNLVPRTES; Antibacterial peptide LL-37; UniProt P49913 134-170, looked up)”, the “GAPDH as mononuclear cell receptor” value in the data set on GAPDH was “GAPDH is relevant for the functioning”.

As for `CC(C)(C)NC(=O)[C@@H]1CN(Cc2cccnc2)CCN1C[C@@H](O)C[C@@H](Cc1ccccc1)C(=O)N[C@H]1c2ccccc2C[C@H]1O` [indinavir], the “inhibition of Sap activity” value with Sap is on record as “inhibit Sap activity”.

In the case of `CC(C)(C)NC(=O)[C@@H]1C[C@@H]2CCCC[C@@H]2CN1C[C@@H](O)[C@H](Cc1ccccc1)NC(=O)[C@H](CC(N)=O)NC(=O)c1ccc2ccccc2n1` [saquinavir], the “inhibition of Sap activity” value with Sap is on record as “inhibit Sap activity”.

Regarding “GKVKVGVNGFGRIGRLVTRAAFNSGKVDIVA [hGAPDH (2-32)]”, the IL-8 secretion entry in [1] (setting [11]) is “even increased”; in [1] (uninfected epithelial cells), “increased secretion”. Moreover, in the data set with C. albicans [2], the antifungal activity entry is recorded as “antifungal activity was also demonstrated”. The “dose dependence of antifungal effect” value in the data set with C. albicans [3] (C. albicans SC5314, 5, 10, 50, 100 and 125 μg/ml, 90 min) is “dose dependent”. In the data set on C. albicans [3] (C. albicans, 5 μg/ml), the “effectiveness in killing assay” value is “not very effective”. Besides, the “depolarized fungal cells in a population” value in the data set with C. albicans [3] (C. albicans, 10 µg/ml (3.1 µM), 90 min, 37°C) is recorded as 45%; with C. albicans [3] (C. albicans, 100 µg/ml, 90 min, 37°C), 90%. Further, the “antifungal activity compared between hGAPDH (2-32), LL-37 and hBD-3” value in the data set on C. albicans [3] (C. albicans, 90 min, 37°C) is recorded as “not significantly different”. Moreover, the “depolarizing of the fungi in a population” value in the data set with C. albicans [3] (two of the four tested C. albicans strains, 10 μg/ml, 90 min, 37°C) was “approximately 50%”. The “sensitivity of C. albicans strains” value with C. albicans [3] (two other of the four tested C. albicans strains, 10 μg/ml, 90 min, 37°C) is reported as “slightly lower sensitivity”. Further, the “antibacterial activity compared with LL-37 and hBD-3” value in the data set on E. coli (10 μg/ml each) was “less active against E. coli”. For the same compound, in the data set on E. coli (10 μg/ml, 1:6 diluted Schaedler broth), the antibacterial activity result is listed as “potent antibacterial activity”. In addition, in the data set with C. albicans cells, the “affinity to C. albicans cells” value was “strong affinity”. In addition, the “internalization by fungal cells” value with C. albicans cells is “internalization by the fungal cells”. Besides, the “protoplasts with peripheral annexin V-FITC fluorescence (apoptosis)” value in the data set with C. albicans [4] (5 μg/ml, 1 h, 37°, 300 fungal cells) is listed as 31%. In the data set on C. albicans [4] (treated for longer time with 5 μg/ml or at higher doses), the “cellular changes after longer treatment or higher doses” value is listed as “cellular changes characteristic of necrosis”. Moreover, in [5], the “morphological alterations of infected RHE” value is on record as “far less marked morphological alterations”. Further, the “number of yeast cells on the mucosal surface” value in data set [5] was “decreased”. Moreover, the “spongiosis and invasion of keratinocytes by yeast cells” value in data set [5] is reported as “inhibited”. Moreover, the “edema in infected RHE” value in [5] (uppermost keratinocyte layers) is listed as “mild edema”. Further, the “growth inhibition (MIC 100%)” value (in the data set with E. coli BL21; with P. aeruginosa PAO; with C. albicans [8]; in data set [9]) was “micromolar concentrations” throughout. Besides, the “ED50, inhibition of Sap activity” value at Sap2p came to 200 µg/mL; at Sap1p, 160 µg/mL. Besides, the toxic mucosal effects result with TR146 epithelial cells (low concentrations) is recorded as “without any toxic mucosal effects”. In addition, the “toxicity on mammalian cells” value in the data set with TR146 epithelial cells (uninfected epithelial cells, LDH release) is “low toxicity”. Also, the GM-CSF secretion result in data set [6] is given as “increased secretion”. Moreover, the TLR4 expression result in data set [7] (setting [11]) is reported as “increased”. For the same compound, the “TLR4 mRNA expression” value in data set [7] (uninfected epithelial cells, vs PBS treated controls) is on record as “increased”. The “ultrastructural changes of C. albicans morphology” value with C. albicans SC5314 was “distinct changes of the cell wall, plasma membrane and the cytoplasm; also recorded: enlargement of the fungal cytoplasmic vacuoles, disorganization of the internal organelles and the appearance of yeasts with an empty cytoplasm resembling necrotic ghost cells”.

In the case of “hBD-3: antimicrobial peptide hBD-3 (Peptide Institute, Osaka, Japan) (GIINTLQKYYCRVRGGRCAVLSCLPKEEQIGKCSTRGRKCCRRKK; UniProt P81534 23-67, looked up) [reference compound]”, in the data set on C. albicans [3] (C. albicans, 90 min, 37°C), the “antifungal activity compared between hGAPDH (2-32), LL-37 and hBD-3” value is “not significantly different”.

As to “lysozyme: antimicrobial protein ubiquitous in human mucosal secretions such as saliva”, the “production of Sap” value in the data set on Sap2 (lower concentrations) is “decreasing the production”. In the data set with Sap2, the “secretion of the isoenzyme Sap2” value is “decreased”. Besides, the “killing of C. albicans” value in the data set with C. albicans [10] (higher concentrations) is recorded as “killing the organism”. Besides, the “growth of C. albicans” value with C. albicans [10] is “inhibited the growth”.
